Compound activity (PubChem)
The sample as a whole holds a higher share of hits than the screen did.
DAT uptake mod – changed human dopamine transporter uptake under cocaine IC80. Q01959. 1.3% of 110,000 active. LLC-PK1 hDAT cells, [14C]-dopamine uptake with cocaine IC80; actives deviate in either direction. B-score at 10 µM. AID 449768;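 active = Z score or B-score, a plate-position-corrected score, falls beyond the plate's 99.7% confidence bounds, in either direction; inactive = both scores lie inside the 99.7% bounds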;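 also: scored against the spread of the other compound wells on the same plate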
Target sequence (Q01959 whole entry, looked up): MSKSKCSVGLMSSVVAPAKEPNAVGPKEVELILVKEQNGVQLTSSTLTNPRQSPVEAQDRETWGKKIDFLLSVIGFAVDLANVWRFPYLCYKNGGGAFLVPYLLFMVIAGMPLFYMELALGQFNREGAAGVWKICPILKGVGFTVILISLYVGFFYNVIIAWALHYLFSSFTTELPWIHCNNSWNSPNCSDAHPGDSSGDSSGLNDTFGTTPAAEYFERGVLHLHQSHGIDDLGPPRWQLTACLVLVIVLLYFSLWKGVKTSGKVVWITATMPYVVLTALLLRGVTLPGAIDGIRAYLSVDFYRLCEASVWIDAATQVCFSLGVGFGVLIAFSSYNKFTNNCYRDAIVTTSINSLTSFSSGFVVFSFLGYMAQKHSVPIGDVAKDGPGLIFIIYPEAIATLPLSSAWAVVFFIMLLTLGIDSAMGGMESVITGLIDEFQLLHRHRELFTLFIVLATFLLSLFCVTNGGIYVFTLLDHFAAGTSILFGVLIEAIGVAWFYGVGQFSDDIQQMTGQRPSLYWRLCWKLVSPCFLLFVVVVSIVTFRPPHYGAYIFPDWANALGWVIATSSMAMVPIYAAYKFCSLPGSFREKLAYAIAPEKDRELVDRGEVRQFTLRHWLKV
MMP-13 inhibitor – blocks human MMP13 activity | AID 570 | MMP-13 fTHP FRET cleavage, Mca fluorescence | P45452 | 0.07% of 65,000 active | inhibition, % at 4 µM;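 active = inhibition above the mean of compound-free control plate wells plus 3 SD, cut at about 14% in these data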;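 also: 0% = DMSO wells and 100% = wells with reference MMP-13 inhibitor after basal subtraction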
D1 allo mod – allosteric modulators of human D1 dopamine receptor; P21728; HEK293 D1, CRE-luciferase, dopamine EC30 potentiation; actives deviate in either direction; B-score at 10 µM; 5.9% of 58,000 active;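 active = luminescence count or its row- and column-corrected plate score outside the 99.7% band of the plate's sample wells, on either side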
AP ELISA ortho – alternative pathway complement inhibition, orthogonal assay | Human serum alternative complement pathway, LPS-coated ELISA, C3 deposition; tested in compound mixtures | inhibition, % at 5 µM | 0.08% of 62,000 active;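 active = inhibition above 30% in each of the two pooled mixtures holding the compound, so the lower value exceeds 30%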;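 also: 0% = serum in Mg-EGTA without compound and 100% = EDTA serum blank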
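Test system: human serum alternative complement pathway, C3 deposition on LPS-coated wells; also added: Plate-bound LPS; doses: 5 µM per compound in ten-compound mixtures; schedule: 1 h at 37 °C; detection: Anti-C3 ELISA, OD 450 nm; evaluation: percent inhibition of C3 deposition onto LPS; repeats: two pool placements per compound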
Calb biofilm kill – kills Candida albicans biofilms; C. albicans biofilm + clotrimazole, Alamar Blue; inhibition, % at 6 µM; 0.14% of 85,000 active; AID 834;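 active = inhibition above 20%; inactive = inhibition below 20%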;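 also: preformed 24 hr biofilms exposed to compound for 48 hr; 0% = biofilm without compound and 100% = blank killed by clotrimazole plus chlorhexidine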
The depositor's hits bear a star; . = no result shown.

SMILES	DAT uptake mod	MMP-13 inhibitor	D1 allo mod	AP ELISA ortho	Calb biofilm kill
Cc1cc(NC(=O)CSc2nnc(-c3c[nH]c4ccccc34)n2-c2ccc(Cl)cc2)no1	-0.472	.	.	.	.
CCOC(=O)C1=C(C)N(CCCC(=O)O)C(=O)NC1c1cc2ccccc2c2ccccc12 (stereo unspecified)	-0.26	.	.	.	.
CCNc1nc(CC)nc2c1oc1ccccc12	-0.498	0.8	.	-6.1	1.2
O=C(CSc1nnc2ccccn12)NC(=O)NC1CCCCC1	-0.162	-0.8	-5.47*	8.3	4.9
O=S(=O)(c1ccc(Oc2ccc(Cl)cc2)c(S(=O)(=O)N2CCCCC2)c1)N1CCCCC1	-1.75	.	.	.	1.5
CC1CCCCC1NS(=O)(=O)c1ccc(-n2cnnn2)cc1 (stereo unspecified)	0.0419	-2.0	-2.48*	11.4	7.2
CCN(CC)c1ccc2cc(NC(=O)CCC(=O)O)c(=O)oc2c1	-0.413	-22.9	-7.72*	-1.2	-7.0
COc1ccc(Cl)cc1NC(=O)CN(C)C1CCCCC1	-0.432	.	.	.	.
Cc1ccc(C(=O)NC(=S)Nc2ccc(Oc3ccc(Cl)cc3)cc2)cc1	-0.0779	.	.	.	.
CCN1CCN(CC(=O)N2c3ccccc3CC2C)CC1 (stereo unspecified)	-0.671	.	.	.	0.8
O=C(NC1CCC(NC(=O)C(F)(F)C(F)F)CC1)C(F)(F)C(F)F (stereo unspecified)	0.476	1.9	-3.24*	3.4	11.8
CN(C)CCNc1oc(-c2ccccc2F)nc1C#N	-0.129	-202.4	3.05	16.0	5.6
CCNc1nc(N2CCOCC2)nc(N(c2ccccc2)c2ccccc2)n1	0.339	1.4	0.345	4.2	9.9
COc1ccc(-c2nnn(CC(=O)N(CC(=O)NC3CCCC3)c3cccc(C)c3)n2)cc1OC	2.8*	-0.4	0.562	13.6	-2.6
COc1ccccc1N1CCN(CC(O)c2ccc3cc[nH]c3c2)CC1 (stereo unspecified)	-1.15	-2.7	-2.63*	-0.2	8.5
Fc1ccc(-c2nnc(NC3=NCCCCC3)o2)cc1	.	-1.5	-6.59*	6.9	.
Clc1cccc(-c2ccc(/C=N/n3cnnc3)o2)c1	-0.0213	-0.9	-5.09*	15.8	1.0
COC(=O)[C@H]1C[C@H]1[C@@H](NC(=O)c1ccc[nH]1)c1ccccc1	1.05	.	.	.	.
Cc1cccc2sc(NC(=O)CSc3nc4ccccc4o3)nc12	-0.00516	.	.	.	51.5*
CCC(=C(c1ccc(OC)cc1)c1ccc(OC)cc1)c1cn(CC(O)CN2CCN(C)CC2)c2ccccc12 (stereo unspecified)	.	.	.	.	-2.0
Cc1nnc(SC(=O)N2c3ccccc3Sc3ccccc32)s1	-0.0417	2.9	-3.26*	16.2	.
NC(=O)C1CCN(c2nc(C3CC3)nc3c2nnn3Cc2ccccc2Cl)CC1	-0.0777	4.1	.	3.4	5.7
CCOC(=O)C1=C(c2ccccc2)OC(N)=C(C#N)C1C1CCCCC1 (stereo unspecified)	-1.65*	.	.	.	1.3
CN1CCC(=C2c3ccccc3CC(=O)c3sccc32)CC1	0.0721	-3.0	-6.79*	-0.1	-2.2
Cc1ccc(CNc2ncc(-c3ccc4c(c3)OCO4)n2C)cc1	-1.56	4.3	-4.03	5.4	2.9
SMILES	DAT uptake mod	MMP-13 inhibitor	D1 allo mod	AP ELISA ortho	Calb biofilm kill
CCOC(=O)N1CCC2(CC1)C(C#N)=C(N)Oc1n[nH]c(CSc3ccc(C)cc3)c12	0.145	3.3	-4.59*	12.4	0.2
CCN1C(=O)c2cccc3c(NC(=O)c4ccc(OC)c(OC)c4)ccc1c23	-0.13	.	.	.	5.3
COc1ccc2c(c1)nc(SCC(=O)c1cccs1)n2C	-0.968	.	.	.	.
CCCN(CCC)CCNC(=O)C1CCCN(S(=O)(=O)c2ccc3c(c2)oc(=O)n3C)C1 (stereo unspecified)	-0.772	-0.3	-3.09*	-5.8	0.8
C=CCc1ccccc1OCC(O)CN1CCN(c2ccc(OC)cc2)CC1 (stereo unspecified)	-1.11	3.5	-2.58*	10.3	5.3
O/N=C1/CC/C(=N\O)c2nn(-c3ccccc3)nc21	-8.05*	4.5	0.507	8.4	.
C=CCOC(=O)C1=C[C@@H](c2ccc3c(c2)OCO3)C[C@@H](OCc2ccc(CO)cc2)O1	-0.514	.	.	.	.
CCOc1ccc(NC(=O)c2ccccc2O)cc1	2.3	-6.4	-4.71*	8.4	1.5
COc1ccc(N(CC(=O)NC2CCCC2)C(=O)Cn2nnc(-c3ccc(C)cc3)n2)cc1	2.5*	5.6	-0.694	-8.2	6.4
CN1C(=O)Cc2cc(S(=O)(=O)N3CCOCC3)ccc21	-8.72*	-13.2	-0.1	-6.1	8.0
Cc1cc(C)cc(NC2=NC3(CCCCC3)N=C(N)N2)c1	0.0925	-3.8	-5.3*	10.8	8.1
Cn1c2ccc(F)cc2c2ncn(CCN3CCOCC3)c(=O)c21	-0.133	-14.7	1.19	3.6	9.0
Cc1cc(NC(c2cccnc2)c2c(C)[nH]c3ccccc23)no1 (stereo unspecified)	-0.0626	3.5	-0.844	10.9	27.4*
CC1=NN(/C(=N\c2nnc(C)s2)Nc2ccc(C(C)(C)C)cc2)[C@H](c2ccc(C)cc2)S1	-0.0268	.	.	.	4.8
O=S(=O)(NC1CCCCC1NCc1ccco1)c1ccc(Cl)cc1 (stereo unspecified)	-1.4	0.2	-2.31*	-9.5	.
Cc1cc(=O)oc(C)c1C(=O)NCC(C)NC(=O)c1c(C)cc(=O)oc1C (stereo unspecified)	3.16*	-5.3	.	.	2.7
O=C(NCCCN1CCN(c2ccc(F)cc2)CC1)c1cccc(N2CCCC2=O)c1	-0.802	9.2	-6.09*	-4.5	2.7
CCCCN(CC)Cc1ccc(CNC(=O)Nc2ccccc2)o1	-2.53*	.	.	.	-2.2
OCCNc1cc(-n2nc(-c3ccccc3)cc2-c2ccccc2)ncn1	3.71*	0.1	1.62	22.6	2.5
O=C(NCCO)C(F)(F)C(F)(F)C(F)(F)OC(F)(C(=O)NCCO)C(F)(F)F (stereo unspecified)	-1.22	.	.	.	5.9
Cn1c(=O)[nH]c(=O)c2c1nc(NC1CCCCC1)n2CCO	-0.279	-3.1	1.87	21.3	.
Cc1ccc(-c2nc(-c3ccccc3)no2)c(Cl)c1	0.0968	-8.4	-8.69*	25.4	6.4
COc1ccccc1C(=O)Nc1ncc2c(n1)CC(c1ccco1)CC2=O (stereo unspecified)	-3.81*	-0.2	0.472	-3.5	7.4
CCOc1c2ccc(C(=O)NCc3ccc4c(c3)OCO4)cc2nn1CCOC	0.43	.	.	.	.
Cn1c(=O)c2cc(S(=O)(=O)NCCC(=O)NC3CCCCCCC3)ccc2n(C)c1=O	-0.0954	-7.4	-3.59*	5.4	3.4
COCCn1c(C)cc(C(=O)CSc2nnc(C)s2)c1C	-0.735	-0.3	-7.8*	12.5	3.1
